This note sets out measurements from ChEMBL document CHEMBL4699407, “Isoquinoline thiosemicarbazone displays potent anticancer activity with in vivo efficacy against aggressive leukemias” (RSC Med Chem, 2020).

Calls of active or inactive are those of the source. The calls are words filed in the database; no cut-off is given here.

The subject of series [1] is MIA PaCa-2. Put plainly: Induction of mitochondrial ROS generation in human MIA PaCa-2 cells at 25 nM in presence of Cu2+ incubated for 24 hrs by MitoSox red dye based flow cytometry analysis. The following applies: Mitochondria. In kind it is functional. An outline of the steps:
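Exposure was 25 nM compound plus 20 μM Cu(II) for 24 h. Cells washed, stained with MitoSOX for 30 min at 37 °C, washed with PBS and analysed by flow cytometry. Mean ± SD, n = 2, Student t-test.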

Series [2] deals with MIA PaCa-2. Put plainly: Induction of apoptosis in human MIA PaCa-2 cells assessed as increase in early apoptotic cells at 25 nM in presence of ATRi incubated for 72 hrs by annexin V and propidium iodide staining based flow cytometry analysis relative to control. The series is classed as functional. An outline of the steps: (§1)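 Cells given 25 nM compound with or without 20 μM Cu(II) and/or the ATR inhibitor VE-822 at 250 nM for 72 h. Stained with annexin V-FITC and propidium iodide, then analysed on a five-laser flow cytometer to score viable, early apoptotic, late apoptotic and necrotic fractions against vehicle.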
On the technique in general: Flow cytometry measures light scatter and fluorescence of single cells or particles in a stream.

Series [3] in a line: Cytotoxicity against human SUIT-2 cells assessed as reduction in cell viability in presence of Cu2+ incubated for 72 hrs by cell titer-glo luminescent cell viability assay. The series is classed as functional, cell-based. As to conditions: SUIT-2, 72 h. An outline of the steps: (§2)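 Cells were grown in DMEM or RPMI with 10% FBS, without antibiotics, at 37 °C, 20% O2, 5% CO2. Adherent lines were seeded at 500 cells/well. Serially diluted compound was given with 20 μM Cu(II) (CuCl2) for 72 h; leukemia models received pre-formed 1:1 copper complex. ATP was read by CellTiter-Glo luminescence. IC50 is relative to DMSO-treated cells.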
In general terms: In ATP-based viability assays light output follows the ATP content of the culture.

Series [4] deals with MIA PaCa-2. In words: Induction of apoptosis in human MIA PaCa-2 cells assessed as increase in early apoptotic cells at 25 nM in presence of Cu2+ incubated for 72 hrs by annexin V and propidium iodide staining based flow cytometry analysis relative to control. In kind it is functional. The method, boiled down: as §1
Series [5] has as its system MIA PaCa-2. In words: Induction of DNA damage in human MIA PaCa-2 cells assessed as decrease in dCTP level at 25 nM in presence of Cu2+ incubated for 48 hrs by LC-MS/MS analysis. In kind it is functional, cell-based. An outline of the steps:
(§3)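 Cells in DMEM or RPMI with 10% FBS, 37 °C, 5% CO2. Treated with 25 nM compound plus 20 μM Cu(II) for 48 h. Nucleotide pools quantified by LC-MS/MS with multiple reaction monitoring. Cells were in glucose-free DMEM with 10% dialyzed FBS and 11 mM [U-13C6]glucose for 48 h, and glucose-labeled pools were compared. Mean ± SD, n = 3, two-way ANOVA with Bonferroni correction.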

Series [6] has as its system MIA PaCa-2. In words: Induction of apoptosis in human MIA PaCa-2 cells assessed as increase in late apoptotic cells at 25 nM in presence of ATRi incubated for 72 hrs by annexin V and propidium iodide staining based flow cytometry analysis relative to control. In kind it is functional. An outline of the steps: as §1
Series [7] has as its system MIA PaCa-2. Put plainly: Induction of DNA damage in human MIA PaCa-2 cells assessed as decrease in GTP level at 25 nM in presence of Cu2+ incubated for 48 hrs by LC-MS/MS analysis. The series is classed as functional, cell-based. An outline of the steps:
(§4)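 MIAPACA2 cells were given 25 nM compound plus 20 μM Cu(II) for 48 h in glucose-free DMEM with 10% dialyzed FBS and 11 mM [U-13C6]glucose. Nucleotide pools were quantified by LC-MS/MS with multiple reaction monitoring. Mean ± SD, n = 3, two-way ANOVA with Bonferroni correction.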

The subject of series [8] is BXPC-3. In words: Cytotoxicity against human BXPC-3 cells assessed as reduction in cell viability in presence of Cu2+ incubated for 72 hrs by cell titer-glo luminescent cell viability assay. The series is classed as functional, cell-based. As to conditions: BXPC-3, 72 h. An outline of the steps:
as §2

Series [9] relates to MIA PaCa-2. Put plainly: Induction of DNA damage in human MIA PaCa-2 cells assessed as decrease in dGTP level at 25 nM in presence of Cu2+ incubated for 48 hrs by LC-MS/MS analysis. In kind it is functional, cell-based. The method, boiled down:
as §3

Series [10] concerns HPAF-II. Put plainly: Cytotoxicity against human HPAF-II cells assessed as reduction in cell viability in presence of Cu2+ incubated for 72 hrs by cell titer-glo luminescent cell viability assay. The series is classed as functional, cell-based. The method, boiled down: as §2
The subject of series [11] is MIA PaCa-2. Put plainly: Anti-OXPHOS activity in human MIA PaCa-2 cells assessed as reduction in oxygen consumption rate at 25 nM in presence of Cu2+ incubated for 24 hrs by […]. The series is classed as functional, cell-based. As to conditions: Mitochondria. The method, boiled down: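 Cellular Mito Stress Test: cells treated 24 h with 25 nM compound plus 20 μM Cu(II), then incubated in unbuffered DMEM with 25 mM glucose, 1 mM pyruvate and 2 mM glutamine. OCR was read on an XF24 analyzer and normalized per μg protein. It was read at baseline and after serial 1 μM oligomycin, 0.75 μM FCCP, and 1 μM rotenone plus myxothiazol.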

A short description of series [12]: Cytotoxicity against human HPDE cells assessed as reduction in cell viability in presence of Cu2+ incubated for 72 hrs by cell titer-glo luminescent cell viability assay. In kind it is cell-based. An outline of the steps: as §2
Series [13] concerns NCI-H1963. In words: Cytotoxicity against human NCI-H1963 cells assessed as reduction in cell viability in presence of Cu2+ incubated for 72 hrs by cell titer-glo luminescent cell viability assay. In kind it is functional, cell-based. As to conditions: NCI-H1963, 72 h. An outline of the steps: as §2
In series [14] the test system is MIA PaCa-2. In words: Induction of apoptosis in human MIA PaCa-2 cells assessed as reduction in viable cells at 25 nM in presence of Cu2+ incubated for 72 hrs by annexin V and propidium iodide staining based flow cytometry analysis relative to control. In kind it is functional. The method, boiled down:
as §1

Series [15] relates to MIA PaCa-2. Put plainly: Induction of DNA damage in human MIA PaCa-2 cells assessed as decrease in TTP level at 25 nM in presence of Cu2+ incubated for 48 hrs by LC-MS/MS analysis. The series is classed as functional, cell-based. An outline of the steps:
as §4

Series [16] concerns MIA PaCa-2. In words: Induction of DNA damage in human MIA PaCa-2 cells assessed as decrease in rGTP level at 25 nM in presence of Cu2+ incubated for 48 hrs by LC-MS/MS analysis. In kind it is functional, cell-based. An outline of the steps:
as §3

Series [17] deals with ASPC1. In words: Cytotoxicity against human ASPC1 cells assessed as reduction in cell viability in presence of Cu2+ incubated for 72 hrs by cell titer-glo luminescent cell viability assay. The series is classed as functional, cell-based. As to conditions: ASPC1, 72 h. The method, boiled down:
as §2

The subject of series [18] is L3.6pl. Put plainly: Cytotoxicity against human L3.6pl cells assessed as reduction in cell viability in presence of Cu2+ incubated for 72 hrs by cell titer-glo luminescent cell viability assay. The series is classed as functional, cell-based. An outline of the steps:
as §2

For series [19], the system named is MIA PaCa-2. Put plainly: Induction of ROS generation in human MIA PaCa-2 cells at 25 nM in presence of Cu2+ incubated for 24 hrs by CM-H2DCFDA staining based flow cytometry analysis. The series is classed as functional, cell-based. An outline of the steps:
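Treated with 25 nM compound ± 20 μM Cu(II) for 24 h. Cells loaded with 5 μM CM-H2DCFDA for 30 min, spun at 450g for 4 min, and returned to medium containing compound and/or Cu(II) for 30 min. Then spun, resuspended in PBS and read by flow cytometry as mean fluorescence intensity. Mean ± SD, n = 2, Student t-test.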

The subject of series [20] is MIA PaCa-2. Put plainly: Induction of DNA damage in human MIA PaCa-2 cells assessed as increase in CHEK2 phosphorylation at 10 nM in presence of Cu2+ incubated for 48 hrs by immunoblot assay. In kind it is functional, cell-based. The method, boiled down:
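Treated with 10 nM compound plus 20 μM Cu(II). Lysed in RIPA buffer with protease and phosphatase inhibitors, then sonicated and centrifuged at 20 000g, 4 °C. Protein measured by micro BCA, and equal amounts run on bis-tris gels. Primary antibodies in 5% BSA/TBST; HRP-linked anti-rabbit or anti-mouse secondaries at 1:2500. Chemiluminescent detection on film; representative blot.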
(In general: A western blot detects proteins with antibodies after separation by electrophoresis.)

With `CN(C)C(=S)NN=Cc1nccc2cc(F)ccc12`, the result in series [1], in series [9], in [11], in [16], in [19] and in series [20] was Active. Further, the Activity in [2] is on record as 9.11%; in [4], 13.9%; in series [6] it was 18.8%; in [12], “Non-Toxic”; in series [14], 77.5%. Also, the IC50 in [3], in [8], in series [10], in series [13], in [17] and in [18] was 1 nM each time. Moreover, the outcome in series [5], in series [7] and in [15] was inactive.

By IC50 is commonly meant the concentration that inhibits the measured activity by half.
